Data as given in ChEMBL document CHEMBL1125212, “Dual-action cephalosporins: cephalosporin 3'-quinolone carbamates” (J Med Chem, 1991).
In brackets after ≈: the same amount, converted by molar mass.

How the values were obtained:
[1] = tested on: Escherichia coli; test: Minimum inhibitory concentration required to inhibit the activity of Escherichia coli UB1005; type: functional
Method in brief: (§1)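 Agar dilution on Mueller-Hinton agar using 2-fold serial dilutions, giving final 128 to 0.0156 μg/mL (extended to 0.000977 μg/mL where needed). Inoculum was overnight broth culture diluted 100-fold, about 3×10^4 CFU/spot, applied by replicator. MIC read after overnight incubation at 36 °C.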

[2] = tested on: Serratia marcescens; test: The compound was tested in vitro for minimum inhibitory concentration against Serratia marcescens 1071; type: functional; method in brief: as §1
[3] = tested on: Escherichia coli; test: The compound was evaluated for the inhibition of [14C]- Pen G binding to Escherichia coli UB1005 penicillin-binding protein 3 60 kDa.
Method in brief: (§2)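 Membranes from sonicated E. coli UB1005 were solubilized. Binding to penicillin-binding proteins was measured as inhibition of [14C]penicillin G binding.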

[4] = tested on: Escherichia coli; test: The compound was tested in vitro for minimum inhibitory concentration against Escherichia coli 257; type: functional; method in brief: as §1
[5] = tested on: Escherichia coli; test: The compound was tested in vitro for minimum inhibitory concentration against Escherichia coli TEM-1; type: functional; method in brief: as §1
[6] = tested on: Enterococcus faecalis; test: The compound was tested in vitro for minimum inhibitory concentration against Enterococcus faecalis ATCC 29212; type: functional; method in brief: as §1
[7] = tested on: Proteus mirabilis; test: The compound was tested in vitro for minimum inhibitory concentration against Proteus mirabilis 90; type: functional
Method in brief: (§3)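 Proteus MICs by agar dilution on Mueller-Hinton medium containing 3% agar. Serial 2-fold dilutions gave final 128 to 0.0156 μg/mL (further to 0.000977 μg/mL). Inoculum was overnight broth diluted 100-fold, about 3×10^4 CFU/spot. Plates read after overnight incubation at 36 °C.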

[8] = tested on: Klebsiella pneumoniae; test: The compound was tested in vitro for minimum inhibitory concentration against Klebsiella pneumoniae A; type: functional; method in brief: as §1
[9] = tested on: Enterobacter cloacae; test: The compound was tested in vitro for minimum inhibitory concentration against Enterobacter cloacae P99; type: functional
[10] = tested on: Staphylococcus aureus; test: (§4) The compound was tested in vitro for minimum inhibitory concentration against Staphylococcus aureus 753; type: functional; method in brief: as §1
[11] = tested on: Escherichia coli; test: Minimum inhibitory concentration for inhibition of [14C]- Pen G binding to Escherichia coli UB1005; type: functional; method in brief: as §2
[12] = tested on: Escherichia coli; test: Minimum inhibitory concentration required to inhibit the activity of Escherichia coli ATCC 25922; type: functional; method in brief: as §1
[13] = tested on: Escherichia coli; test: The compound was evaluated for the inhibition of [14C]- Pen G binding to Escherichia coli UB1005 penicillin-binding protein 1a 90 kDa.; method in brief: as §2
[14] = tested on: Escherichia coli; test: The compound was evaluated for the inhibition of [14C]- Pen G binding to Escherichia coli UB1005 penicillin-binding protein 2 66 kDa.; method in brief: as §2
[15] = tested on: Escherichia coli; test: Inhibitory activity on replicative DNA biosynthesis in Escherichia coli H560 (permeabilised cells); type: functional, organism-based
Method in brief: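 E. coli H560 cells permeabilized with toluene. ATP-dependent incorporation of [3H]thymidine into trichloroacetic acid-insoluble material was measured. IC50 taken as the concentration giving 50% inhibition.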

[16] = tested on: Pseudomonas aeruginosa; test: The compound was tested in vitro for minimum inhibitory concentration against Pseudomonas aeruginosa 8780; type: functional; method in brief: as §1
[17] = tested on: Staphylococcus aureus; test: The compound was tested in vitro for minimum inhibitory concentration against Staphylococcus aureus smith; type: functional; method in brief: as §1
[18] = tested on: Escherichia coli; test: The compound was evaluated for the inhibition of [14C]- Pen G binding to Escherichia coli UB1005 penicillin-binding protein 1b 90 kDa.; method in brief: as §2
[19] = tested on: Streptococcus pyogenes; test: The compound was tested in vitro for minimum inhibitory concentration against Streptococcus pyogenes; type: functional
Method in brief: (§5)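 Streptococci tested by agar dilution on brain heart infusion agar with 20 units/mL bovine liver catalase. Final drug range 128 to 0.0156 μg/mL by 2-fold steps, extended to 0.000977 μg/mL when required. Inoculum about 3×10^4 CFU/spot from overnight broth diluted 100-fold. MIC after overnight incubation at 36 °C.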

[20] = tested on: Staphylococcus aureus; test: The compound was tested in vitro for minimum inhibitory concentration against Staphylococcus aureus 67-0; type: functional; method in brief: as §1
[21] = tested on: Pseudomonas aeruginosa; test: The compound was tested in vitro for minimum inhibitory concentration against Pseudomonas aeruginosa 18S/H; type: functional; method in brief: as §1
[22] = tested on: Streptococcus pneumoniae; test: The compound was tested in vitro for minimum inhibitory concentration against Streptococcus pneumoniae 6301; type: functional; method in brief: as §5
[23] = tested on: Proteus vulgaris; test: The compound was tested in vitro for minimum inhibitory concentration against Proteus vulgaris 1028 BC; type: functional; method in brief: as §3
[24] = tested on: Micrococcus luteus; test: The compound was tested in vitro for minimum inhibitory concentration against Micrococcus luteus ATCC 9341; type: functional; method in brief: as §1
[25] = tested on: Escherichia coli; test: The compound was tested in vitro for minimum inhibitory concentration against Escherichia coli ATCC 25922; type: functional; method in brief: as §1
[26] = tested on: Citrobacter freundii; test: The compound was tested in vitro for minimum inhibitory concentration against Citrobacter Freundii BS-16; type: functional; method in brief: as §1
[27] = tested on: Staphylococcus aureus; test: as §4; type: functional, staphylococcus aureus smith; method in brief: as §1

MIC [2] | Inhibitory concentration [3] | MIC [4] | MIC [5] | MIC [6] | MIC [7] | MIC [8] | MIC [9] | MIC [11] | Inhibitory concentration [13] | Inhibitory concentration [14] | MIC [16] | MIC [17] | Inhibitory concentration [18] | MIC [19] | MIC [20] | MIC [21] | MIC [22] | MIC [23] | MIC [24] | SMILES | other results
0.125 µg/mL (≈ 0.203 µM) | 100 µg/mL | 0.063 µg/mL (≈ 0.102 µM) | 0.063 µg/mL (≈ 0.102 µM) | 4 µg/mL (≈ 6.5 µM) | 1 µg/mL (≈ 1.62 µM) | 0.25 µg/mL (≈ 0.406 µM) | 0.031 µg/mL (≈ 0.0504 µM) | 2 µg/mL (≈ 3.25 µM) | > 100 µg/mL | > 100 µg/mL | 2 µg/mL (≈ 3.25 µM) | 0.5 µg/mL (≈ 0.812 µM) | > 100 µg/mL | 0.125 µg/mL (≈ 0.203 µM) | 4 µg/mL (≈ 6.5 µM) | 1 µg/mL (≈ 1.62 µM) | 0.063 µg/mL (≈ 0.102 µM) | 0.063 µg/mL (≈ 0.102 µM) | 0.5 µg/mL (≈ 0.812 µM) | O=CN[C@@H]1C(=O)N2C(C(=O)O)=C(COC(=O)N3CCN(c4cc5c(cc4F)c(=O)c(C(=O)O)cn5C4CC4)CC3)CS[C@H]12 | MIC [1]: 2 µg/mL (≈ 3.25 µM); MIC [10]: 1 µg/mL (≈ 1.62 µM); MIC [12]: 0.06 µg/mL (≈ 0.0975 µM); IC50 [15]: 0.5 µg/mL (≈ 0.812 µM); MIC [25]: 0.063 µg/mL (≈ 0.102 µM)
0.5 µg/mL (≈ 0.593 µM) | < 0.1 µg/mL | 0.063 µg/mL (≈ 0.0747 µM) | 0.063 µg/mL (≈ 0.0747 µM) | 1 µg/mL (≈ 1.19 µM) | 0.25 µg/mL (≈ 0.297 µM) | 0.25 µg/mL (≈ 0.297 µM) | 0.63 µg/mL (≈ 0.747 µM) | 1 µg/mL (≈ 1.19 µM) | 100 µg/mL | > 100 µg/mL | 1 µg/mL (≈ 1.19 µM) | 1 µg/mL (≈ 1.19 µM) | 10 µg/mL | 0.25 µg/mL (≈ 0.297 µM) | 4 µg/mL (≈ 4.75 µM) | 1 µg/mL (≈ 1.19 µM) | 0.25 µg/mL (≈ 0.297 µM) | 0.125 µg/mL (≈ 0.148 µM) | 1 µg/mL (≈ 1.19 µM) | CC(C)(O/N=C(\C(=O)N[C@@H]1C(=O)N2C(C(=O)O)=C(COC(=O)N3CCN(c4cc5c(cc4F)c(=O)c(C(=O)O)cn5C4CC4)CC3)CS[C@H]12)c1csc(N)n1)C(=O)O | MIC [1]: 1 µg/mL (≈ 1.19 µM); MIC [26]: 0.125 µg/mL (≈ 0.148 µM); MIC [10]: 4 µg/mL (≈ 4.75 µM); MIC [12]: 0.06 µg/mL (≈ 0.0712 µM); IC50 [15]: 2 µg/mL (≈ 2.37 µM); MIC [25]: 0.063 µg/mL (≈ 0.0747 µM)
0.125 µg/mL (≈ 0.154 µM) | < 0.1 µg/mL | 0.063 µg/mL (≈ 0.0774 µM) | 0.063 µg/mL (≈ 0.0774 µM) | 0.5 µg/mL (≈ 0.614 µM) | 0.5 µg/mL (≈ 0.614 µM) | 0.125 µg/mL (≈ 0.154 µM) | 0.063 µg/mL (≈ 0.0774 µM) | 1 µg/mL (≈ 1.23 µM) | 2 µg/mL | 100 µg/mL | 2 µg/mL (≈ 2.46 µM) | 1 µg/mL (≈ 1.23 µM) | 10 µg/mL | 0.031 µg/mL (≈ 0.0381 µM) | 4 µg/mL (≈ 4.92 µM) | 1 µg/mL (≈ 1.23 µM) | 0.031 µg/mL (≈ 0.0381 µM) | 0.063 µg/mL (≈ 0.0774 µM) | 0.063 µg/mL (≈ 0.0774 µM) | NC(=O)CO/N=C(\C(=O)N[C@@H]1C(=O)N2C(C(=O)O)=C(COC(=O)N3CCN(c4cc5c(cc4F)c(=O)c(C(=O)O)cn5C4CC4)CC3)CS[C@H]12)c1csc(N)n1 | MIC [1]: 1 µg/mL (≈ 1.23 µM); MIC [10]: 2 µg/mL (≈ 2.46 µM); MIC [12]: 0.06 µg/mL (≈ 0.0737 µM); IC50 [15]: 1.2 µg/mL (≈ 1.47 µM); MIC [25]: 0.063 µg/mL (≈ 0.0774 µM)
> 128 µg/mL | 10 µg/mL | 64 µg/mL (≈ 157 µM) | 128 µg/mL (≈ 315 µM) | 32 µg/mL (≈ 78.7 µM) | 32 µg/mL (≈ 78.7 µM) | 128 µg/mL (≈ 315 µM) | > 128 µg/mL | > 128 µg/mL | 0.5 µg/mL | > 100 µg/mL | > 128 µg/mL | 0.063 µg/mL (≈ 0.155 µM) | 100 µg/mL | 0.125 µg/mL (≈ 0.308 µM) | 128 µg/mL (≈ 315 µM) | > 128 µg/mL | 0.125 µg/mL (≈ 0.308 µM) | > 128 µg/mL | 0.125 µg/mL (≈ 0.308 µM) | CC(=O)OCC1=C(C(=O)O)N2C(=O)[C@@H](NC(=O)COc3ccccc3)[C@H]2SC1 | MIC [26]: > 128 µg/mL; MIC [27]: 128 µg/mL (≈ 315 µM); MIC [25]: 128 µg/mL (≈ 315 µM)
